Assay outcomes (PubChem BioAssay)
The list is not random: actives were taken first. Their share in the collection is about 2.3%.
UBC13 polyUb – human UBC13 polyubiquitination inhibition; UBC13 polyubiquitin chain formation, TR-FRET; 0.47% of 330,000 active; P61088; AID 485273; inhibition, % at 20 µM; in the data active = inhibition above about 45%, passing the limit was not always enough
Target sequence (P61088 whole entry, looked up): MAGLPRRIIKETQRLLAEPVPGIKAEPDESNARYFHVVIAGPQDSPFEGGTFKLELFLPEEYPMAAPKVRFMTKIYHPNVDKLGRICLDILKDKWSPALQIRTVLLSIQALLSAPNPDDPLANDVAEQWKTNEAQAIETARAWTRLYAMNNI
PP1 counter – counter-screen for PP5 inhibitors: inhibitors of human PP1-alpha; purified PP1alpha, OMFP fluorescence; inhibition, % at 6.7 µM; P62136; 0.9% of 320,000 active;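 active = inhibition above the mean inhibition of all tested compounds plus 3 SD, computed separately for each screening campaign, cut at about 15% in these data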
Fh CTSL1 inh – cathepsin L1 inhibition, PFM18AAP counter-screen; recombinant F. hepatica cathepsin L1, Z-Leu-Arg-MCA fluorescence; inhibition, % at 5.96 µM; 0.49% of 300,000 active; AID 1906;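 active = inhibition above the mean of all tested compounds plus 3 SD, set per screening campaign, cut at about 17% in these data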;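 note: 0% = plate median of test compound wells and 100% = 1 µM Z-Phe-Ala-diazomethylketone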
PREPL inh – inhibitors of human prolyl oligopeptidase-like enzyme PREPL | Q4J6C6 | recombinant PREPL, fluorescence polarization activity-based probe | inhibition, % at 5.96 µM | 0.68% of 320,000 active | AID 2751;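 note: 0% = enzyme with DMSO and 100% = wells lacking enzyme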
UCH37 DUB inh – blocks the human deubiquitinase UCH37. 0.33% of 330,000 active. inhibition, % (concentration not given with the values). purified proteasome/UCH37, Ub-AMC cleavage fluorescence. Q9Y5K5;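 active = mean inhibition over replicate wells above about 20%, limit read from the data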;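 note: 0% = compound-free wells with enzyme and 100% = wells lacking proteasome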
Target sequence (Q9Y5K5 whole entry, looked up): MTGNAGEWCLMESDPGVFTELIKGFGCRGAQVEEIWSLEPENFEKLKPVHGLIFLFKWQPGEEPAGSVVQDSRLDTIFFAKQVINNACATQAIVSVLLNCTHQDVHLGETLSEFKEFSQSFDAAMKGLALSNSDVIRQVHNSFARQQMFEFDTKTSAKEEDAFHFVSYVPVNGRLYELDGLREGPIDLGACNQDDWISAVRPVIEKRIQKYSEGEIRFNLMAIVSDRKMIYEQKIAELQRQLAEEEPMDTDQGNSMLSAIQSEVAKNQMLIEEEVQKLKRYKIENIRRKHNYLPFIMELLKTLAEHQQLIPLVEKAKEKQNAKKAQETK
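Schedule: 30 min plus 25 min, room temperature / Material: human UCH37 within purified proteasomes / Technique: AMC fluorescence intensity at 355/460 nm / Buffer or medium: pH 7.4 Tris-HCl (50 mM) with ovalbumin, ATP-MgCl2, DTT / Controls: wells without proteasome as full block, compound-free enzyme plus substrate as uninhibited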
PP5 primary – PP5 (human) phosphatase inhibition. inhibition, % at 6.7 µM. AID 1987. 0.18% of 320,000 active. purified PP5c, OMFP substrate fluorescence;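 active = inhibition above the campaign's mean inhibition across all tested compounds plus 3 SD, cut at about 9.5% in these data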;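 note: 0% = DMSO only and 100% = 100 µM cantharidin control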
PREPL confirm – human PREPL inhibition, confirmation; recombinant PREPL, fluorescence polarization activity probe; inhibition, % at 5.96 µM; shares compounds with PREPL inh; 67% of 2,000 active;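 note: 0% = protein with DMSO and 100% = wells lacking protein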
An asterisk follows results filed as active; ? = inconclusive; / = no result given. Cut-off read from the data, not from the text of the source, unless noted: active = inhibition above about 43%; inactive = the rest.

SMILES	UBC13 polyUb	PP1 counter	Fh CTSL1 inh	PREPL inh	UCH37 DUB inh	PP5 primary	PREPL confirm
Cc1ccn2c(NC3CCCC3)c(-c3ccccn3)nc2c1	34.2	14.2	-1.9	72.0*	6.0	1.2	68.8*
O=C(COc1ccc(Cl)cc1)Nc1ccc(N2CCN(C(=O)c3ccco3)CC2)cc1	2.2	0.4	0.0	48.6*	3.7	2.5	48.2*
CCOC(=O)c1cc(-c2cccnc2)nn1-c1ccccn1	-4.9	2.1	3.6	8.0	-2.8	0.9	/
NC(CN1CCCC1=O)=NO	/	/	/	/	1.7	/	/
Cc1nc2ccccc2c(=O)n1NC(=O)COc1ccccc1	-4.7	1.1	-3.1	0.1	3.9	3.0	/
COc1ccccc1NC(=O)Nc1nc(CC(=O)Nc2ccc(N(C)C)cc2)cs1	4.4	-0.2	0.8	46.7*	3.7	2.1	43.5*
O=C(C[n+]1ccc2ccccc2c1)c1cccc2ccccc12	-20.3	10.1	3.0	51.7*	1.6	2.4	3.4
COc1cc(C2NCCc3c2[nH]c2ccccc32)ccc1OC(C)C (stereo not drawn)	15.3	-6.7	-5.0	44.0*	/	-2.7	40.8
COc1ccc(CN2CCN(c3cc(C)nc4c5c(C)cc(C)nc5nn34)CC2)cc1F	15.0	2.4	-2.6	46.2*	-216.7	3.2	34.2
CCN(CC)c1nc2c3c(nc4c(c3c1C#N)CC(=O)N4c1ccc(Cl)cc1)NC(C)=N2	-62.4	13.8	4.3	66.4*	-181.5	1.0	65.1*
CC(C)(C)c1ccc(OCCC(=O)Nc2ccc(N3CCOCC3)cc2N2CCOCC2)cc1	1.8	-3.7	2.2	49.3*	1.9	2.1	41.9
N#CCCN(CCC#N)C(=O)C1c2ccccc2Oc2ccccc21	1.4	-2.6	-2.5	81.5*	/	-2.5	4.5
CC1CCCC(=NNC(=O)c2ccncc2)C1 (stereo not drawn)	/	/	/	/	4.4	/	/
CCOc1cc(C=NNC(=O)c2nn(C)cc2Br)ccc1OCc1ccccc1	/	/	/	/	1.9	/	/
O=C(C[C@H]1C/C=C\CC[C@H](Cc2ccc(F)cc2)C(=O)OC[C@H]2CCCN2C1=O)N[C@H](CO)Cc1ccccc1	-10.1	/	/	33.9	0.7	/	/
COc1ccc(CC(=O)NN=Cc2ccc(-c3cccc(C(=O)O)c3)o2)cc1OC	/	/	/	/	-1.2	/	/
Cc1cc(N2CCN(C)CC2)nc2ccc(NC(=O)CCC(=O)N3CCN(c4ccc([N+](=O)[O-])cc4)CC3)cc12	-14.9	2.0	1.6	66.4*	7.2	1.5	60.4*
O=C(O)c1cc(O)c2c(c1)[C@H]([C@H]1c3cc(C(=O)O)cc(O)c3C(=O)c3c(O[C@@H]4O[C@H](CO)[C@@H](O)[C@H](O)[C@H]4O)cccc31)c1cccc(OC3O[C@H](CO)[C@@H](O)[C@H](O)[C@H]3O)c1C2=O (stereo partly drawn)	?	86.3*	9.2	105.2*	8.0	9.1	92.0*
O=C(NN=Cc1ccc(OC(=O)c2ccccc2)c([N+](=O)[O-])c1)c1ccc(O)cc1	/	/	/	/	11.2	/	/
O=C(COC(=O)CCc1c[nH]c2ccccc12)Nc1cc([N+](=O)[O-])ccc1Cl	17.8	-1.9	-17.5	46.5*	4.3	-0.7	42.8
CCOCCn1c(CN(C)Cc2ccccc2)nc2c1c(=O)n(C)c(=O)n2C	1.5	-2.2	-0.3	16.2	2.5	2.0	/
CCOc1ccc(C=NNC(=O)CSc2n[nH]c(=O)[nH]c2=O)cc1OC	/	/	/	/	3.6	/	/
Cn1c(N)c(C(=O)COC(=O)/C=C/c2cccc(F)c2)c(=O)n(C)c1=O	3.3	-3.1	/	44.1*	4.4	2.9	40.1
N#CCC(=O)NN=Cc1cc(Br)ccc1OC/C=C/c1ccccc1	/	/	/	/	3.6	/	/
Cc1ccc(OCC(O)Cn2c(=N)n(CCN3CCOCC3)c3ccccc32)cc1 (stereo not drawn)	1.8	-2.0	8.5	45.0*	-0.1	1.1	33.9
CCn1c(SCC(=O)Nc2oc(-c3ccccc3)c(-c3ccccc3)c2C#N)nnc1-c1ccncc1	-30.5	2.4	-1.4	2.3	2.5	1.7	/
CC(C)CN(C(=O)COC(=O)c1ccc(-c2ccccc2)cc1)C1CCS(=O)(=O)C1 (stereo not drawn)	-5.3	-5.4	-5.5	48.1*	1.1	-1.4	40.1
Cc1ccc(C(=O)NN2CCOCC2)cc1	-18.9	0.8	-2.0	1.3	6.4	-1.4	/
